T cell HTS = modulators of CD8 T cell-vesicle binding, primary screen, mouse 2C CD8+ T cells, flow cytometry; 0.068% of 330,000 active; 2C CD8+ T cell-vesicle binding; active compounds read low; response (vesicle binding), % at 7 µM;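 active = response, share of CD8 T cells binding vesicles, and their 90th percentile fluorescence all below set limits, cut at about 80% in these data, passing the limit was not always enough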;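 also: values below 100% mean blocked vesicle binding to the CD8+ T cells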
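incubation = binding step 1.5 h, 37 °C, antibody labelling 20 min, ice | test system = 2C mouse CD8+ T cells | read-out basis = percent CD8+ FL2 mean versus row control | controls = Peptide-free naked vesicles (low) and QL9 vesicles with 0.7% DMSO vehicle (high) | detection = flow cytometry of vesicle-bound cells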
HIF act = HIF pathway transcriptional activators, primary screen, cell-based, U2OS HRE-luciferase, luminescence; activation, % at 7.5 µM (by protocol); AID 1910, 2009; 0.32% of 300,000 active; U2OS HRE-luciferase reporter; normalized: DMSO 0%, desferrioxamine 100%;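 active = mean activation of at least 10% of the iron chelator positive control signal, with at least half of replicates also reaching 10%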
Mot1-301 SUMO = yeast Mot1-301 growth rescue at high temperature, primary screen, SUMOylation pathway inhibitor project, S. cerevisiae, ATP luminescence, 38.5C | S. cerevisiae Mot1-301 growth rescue; percent above DMSO median, 100 means doubled | 1% of 320,000 active | AID 2716, 2010 | growth rescue, % at 18.8 µM;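 active = every valid replicate shows activation above 250% relative to neutral control wells; inactive = the rest, any valid replicate at or below 250%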;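 also: OY570 slx delta 5 strain wells were the positive control but not used for scaling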
JMJD2C inh = inhibitors of GASC-1 histone demethylase, primary screen, biochemical, fluorescence, DELFIA europium; 0.069% of 330,000 active; inhibition, % at 2.35 µM; GST-JMJD2C(1-420) H3K9me3 demethylation; AID 2099, 2009; Lysine-specific demethylase 4C (Homo sapiens), Q9H3R0;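 active = more than half of a compound's replicate wells show inhibition beyond 50%, single wells judged on their own value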;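 also: signal counts dimethyl H3K9 product captured on neutravidin plate; 0% = median of DMSO wells and 100% = 0.3 times that DMSO median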
Target sequence (Q9H3R0 1-420 limits assumed): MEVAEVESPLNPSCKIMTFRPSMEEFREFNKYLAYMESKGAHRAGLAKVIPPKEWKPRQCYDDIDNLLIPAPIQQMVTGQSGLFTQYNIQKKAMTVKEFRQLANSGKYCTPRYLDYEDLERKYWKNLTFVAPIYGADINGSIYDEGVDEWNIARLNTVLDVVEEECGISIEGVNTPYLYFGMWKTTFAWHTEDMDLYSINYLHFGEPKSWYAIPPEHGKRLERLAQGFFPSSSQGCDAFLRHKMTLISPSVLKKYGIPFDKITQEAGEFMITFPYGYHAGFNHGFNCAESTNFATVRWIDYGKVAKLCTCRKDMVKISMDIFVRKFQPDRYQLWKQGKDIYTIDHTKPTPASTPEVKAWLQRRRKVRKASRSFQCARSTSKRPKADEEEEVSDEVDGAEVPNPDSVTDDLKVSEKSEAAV
Numbers without * were called inactive. In the library only some 1.4% were active in any assay of this set; here they are far more common.

`CC(C)CN(C(=O)COc1ccc(-c2nnco2)cc1)C1CCS(=O)(=O)C1` (centres undefined) gave T cell HTS 326, HIF act 0, Mot1-301 SUMO -6 and JMJD2C inh -8.
Screening COCc1[nH][nH]c(=O)c1C=Nc1ccc(Cl)cc1 returned T cell HTS 367, HIF act -31, Mot1-301 SUMO -5 and JMJD2C inh inactive.
`O=C(CNc1ccccc1)Nc1cccc2ccccc12` gave T cell HTS 168, HIF act 1, Mot1-301 SUMO 13 and JMJD2C inh 4.
Screening COc1ccc(C(=O)N/N=C/c2cccc3cccnc23)cc1 returned T cell HTS 248, HIF act 12* and JMJD2C inh -5.
Screening COC(=O)C1(c2ccccc2)NC(c2ccc(O)cc2)C2C(=O)N(c3ccc4c(c3)OCO4)C(=O)C21 (centres undefined) returned T cell HTS 480, HIF act 0, Mot1-301 SUMO 260* and JMJD2C inh 1.
Screening O=C(Nc1cccc(N=Cc2cc(Cl)cc(Br)c2O)c1)c1ccco1 returned T cell HTS 238, Mot1-301 SUMO 243 and JMJD2C inh 3.
O=C(Nc1ccc(F)cc1)c1nc(S(=O)(=O)Cc2ccccc2)ncc1Cl was read as T cell HTS 132, HIF act -5, Mot1-301 SUMO 173 and JMJD2C inh 0.
Screening O=C(O)c1cccnc1SCc1ccccc1Cl returned T cell HTS 511, HIF act 108* and JMJD2C inh 4.
Screening CC[C@@]1(O)C(=O)OCc2c1cc1n(c2=O)Cc2cc3c(N)cccc3nc2-1 returned T cell HTS 763, HIF act 17*, Mot1-301 SUMO 0 and JMJD2C inh 9.
`Cc1ccc(C(=O)NC(=O)CSc2ncccc2C(=O)O)cc1` gave T cell HTS 140, HIF act 1, Mot1-301 SUMO 2 and JMJD2C inh 24.
For CCCOc1ccc2c(c1)C(=NN=C(N)N)c1cc(OCCC)ccc1-2 the results were T cell HTS inactive, HIF act -1, Mot1-301 SUMO 286* and JMJD2C inh 13.
`C[C@@]12C(=O)Nc3ccc(F)cc3C(=O)N1[C@H]1c3cc(Br)ccc3OC[C@@H]1[C@@H]2c1ccccc1` gave T cell HTS inactive, Mot1-301 SUMO 349* and JMJD2C inh 3.
O=C(Cn1c(Cc2ccccc2)nc2ccccc21)NCc1ccc2c(c1)OCO2 was read as T cell HTS inactive, HIF act 137*, Mot1-301 SUMO -4 and JMJD2C inh 6.
`Cc1ccc(C(=O)OCC(=O)NC2CC2)cc1S(=O)(=O)N1CCOCC1` gave T cell HTS 245, Mot1-301 SUMO -16 and JMJD2C inh 0.
`C=C1N(c2ccc(Cl)cc2)C(=O)OC1(C)C` gave T cell HTS 366, HIF act 0, Mot1-301 SUMO 66 and JMJD2C inh -1.
For O=C(COC(=O)/C=C/c1ccc(Cl)cc1Cl)NCC1CCCO1 (centres undefined) the results were T cell HTS 299, Mot1-301 SUMO 1 and JMJD2C inh 1.
For CCCOc1ccc(C(=O)N(CC(C)C)c2c(N)n(Cc3ccccc3)c(=O)[nH]c2=O)cc1 the results were T cell HTS 177, HIF act -1, Mot1-301 SUMO -18 and JMJD2C inh 3.
For CN(Cc1ccccc1)C(=O)COC(=O)c1ccc[nH]c1=O the results were T cell HTS 514, Mot1-301 SUMO -13 and JMJD2C inh -8.
`NS(=O)(=O)c1ccc(NC(=S)NC(=O)c2cccs2)cc1` gave T cell HTS 60, HIF act 0, Mot1-301 SUMO 271 and JMJD2C inh -9.
For O=C(c1ccccc1)c1c[nH]c(C(=O)NNc2ccccc2)c1 the results were T cell HTS 357, HIF act 0, Mot1-301 SUMO 404* and JMJD2C inh 16.
For Cc1cccc[n+]1CC(=O)c1ccc(NC(=O)c2ccccc2)cc1 the results were T cell HTS 352, HIF act 3, Mot1-301 SUMO 317* and JMJD2C inh -9.
`COc1ccc(C(C(=O)NC2CCCCC2)N(C(=O)CCl)c2cccc(Cl)c2)cc1` (centres undefined) gave T cell HTS 160, HIF act -1, Mot1-301 SUMO 328* and JMJD2C inh 2.

Screening results (PubChem BioAssay)
